Consider 6 compounds from ChEMBL document CHEMBL1127487, “Cyclic enkephalin analogs with exceptional potency at peripheral delta opioid receptors” (J Med Chem, 1994).

Assay [1] has as its target Mu-type opioid receptor (Rattus norvegicus, UniProt P33535). As to the kind of experiment: Binding affinity towards mu opioid receptor was determined in rat brain using [3H]CTOP as radioligand. Format: tissue-based. The gist of the method: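 Rat brain membranes washed in 50 mM Tris-HCl pH 7.4, preincubated 30 min at 25 °C. Competition against 0.5 nM [3H]CTOP, 10 analog concentrations over an 800-fold range, in peptidase-inhibitor buffer with BSA. Incubation 3 h at 25 °C. Nonspecific binding defined by 10 μM naltrexone. Bound ligand filtered and counted; IC50 by nonlinear least-squares regression, at least three runs in duplicate.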

In assay [2] the target is Mu-type opioid receptor (Cavia porcellus, UniProt P97266). Kind of assay: Inhibitory concentration against electrically evoked contractions of guinea pig ileum longitudinal muscle-myenteric plexus. It is filed as functional, tissue-based. The gist of the method: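 Longitudinal muscle-myenteric plexus strips from male Hartley guinea pigs (250–500 g) in oxygenated Krebs bicarbonate at 37 °C, 1-g tension. Transmural stimulation at 0.1 Hz, 0.4-ms pulses, supramaximal voltage. Cumulative agonist doses with 3 min contact each. Inhibition is relative to contraction height over the preceding 1 min.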

For assay [3], the target named is Delta-type opioid receptor (Rattus norvegicus, UniProt P33533). As to the kind of experiment: Binding affinity towards delta opioid receptor was determined in rat brain using [H]-[p-Cl-Phe4]-DPDPE as radioligand. It is filed as tissue-based. Summed up: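 Rat brain membranes washed in 50 mM Tris-HCl pH 7.4, preincubated 30 min at 25 °C to strip endogenous peptides. Buffer contains BSA, bestatin, bacitracin, captopril and toluenesulfonyl fluoride. Incubation 3 h at 25 °C. Nonspecific binding with 10 μM naltrexone. Filtration, scintillation counting, nonlinear least-squares fit, n ≥ 6.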

Assay [4] in a line: Selectivity ratio (GPI/MVD) of the compound. Format: functional. The gist of the method: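 IC50 ratio GPI/MVD. GPI: guinea pig ileum strips, 1-g tension, 0.4-ms pulses. MVD: male ICR mouse vas deferens (25–40 g), Mg-free Krebs, 0.5-g tension, 2.0-ms pulses. Both tissues at 37 °C, 0.1 Hz, cumulative doses with 3 min contact. Hill-equation fit, ≥4 tissues each.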
Assay [5] has as its target Delta-type opioid receptor (Mus musculus, UniProt P32300). As to the kind of experiment: Inhibitory concentration against delta opioid receptor of electrically induced smooth muscle contraction of mouse vas deferens. Format: functional.
For assay [6], the system named is Opioid receptors; mu & delta. As to the kind of experiment: Selectivity ratio (mu/delta) of the compound. It is filed as protein assay.

The structures appear in SMILES notation. Where a SMILES comes first, the peptide text is derived from it. Bridges are numbered along the chain shown (N, C = ends). [ ]: non-standard residue; d: D form. dPen = CC(C)(S)[C@@H](N)C(=O)O A value given as a limit tells only on which side of the number the result lay.

Mu-type opioid receptor (Cavia porcellus, UniProt P97266), sequence (P97266 whole entry): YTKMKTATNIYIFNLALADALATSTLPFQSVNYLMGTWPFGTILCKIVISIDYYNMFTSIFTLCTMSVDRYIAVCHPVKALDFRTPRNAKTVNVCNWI
Delta-type opioid receptor (Mus musculus, UniProt P32300), sequence (P32300 whole entry): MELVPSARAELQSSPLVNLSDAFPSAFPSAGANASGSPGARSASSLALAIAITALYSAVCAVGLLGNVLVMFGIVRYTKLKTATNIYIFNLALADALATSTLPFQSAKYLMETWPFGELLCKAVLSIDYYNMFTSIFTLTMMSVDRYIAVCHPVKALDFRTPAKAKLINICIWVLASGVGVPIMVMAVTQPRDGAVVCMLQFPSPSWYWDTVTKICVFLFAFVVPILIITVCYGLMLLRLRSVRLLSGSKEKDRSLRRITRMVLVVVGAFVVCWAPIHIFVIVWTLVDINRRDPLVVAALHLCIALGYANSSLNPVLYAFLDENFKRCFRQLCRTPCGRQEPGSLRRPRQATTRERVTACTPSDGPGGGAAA
Delta-type opioid receptor (Rattus norvegicus, UniProt P33533), sequence (P33533 whole entry): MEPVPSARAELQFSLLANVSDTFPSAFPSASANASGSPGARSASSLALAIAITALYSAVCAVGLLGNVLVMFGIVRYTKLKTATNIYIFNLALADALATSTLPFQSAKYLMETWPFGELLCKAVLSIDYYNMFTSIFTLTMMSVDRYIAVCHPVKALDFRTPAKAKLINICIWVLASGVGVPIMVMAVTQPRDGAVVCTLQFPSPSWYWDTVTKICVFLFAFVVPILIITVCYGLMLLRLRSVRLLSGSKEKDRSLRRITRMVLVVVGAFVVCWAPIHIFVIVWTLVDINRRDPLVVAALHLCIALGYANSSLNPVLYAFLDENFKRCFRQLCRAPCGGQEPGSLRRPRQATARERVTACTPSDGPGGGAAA
Mu-type opioid receptor (Rattus norvegicus, UniProt P33535), sequence (P33535 whole entry): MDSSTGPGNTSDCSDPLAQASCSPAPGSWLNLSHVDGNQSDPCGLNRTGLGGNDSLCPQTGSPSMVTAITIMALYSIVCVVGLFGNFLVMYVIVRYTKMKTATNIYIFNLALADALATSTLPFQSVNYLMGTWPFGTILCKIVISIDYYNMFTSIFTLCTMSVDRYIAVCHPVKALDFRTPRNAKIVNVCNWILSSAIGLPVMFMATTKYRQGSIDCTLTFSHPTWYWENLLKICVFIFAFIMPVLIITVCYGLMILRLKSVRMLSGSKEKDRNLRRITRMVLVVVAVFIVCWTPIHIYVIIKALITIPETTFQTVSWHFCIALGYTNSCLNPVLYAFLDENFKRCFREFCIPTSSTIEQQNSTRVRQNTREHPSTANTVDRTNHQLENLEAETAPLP

As for `CC1(C)SSC[C@@H](C(=O)N[C@@H](Cc2ccccc2)C(=O)O)NC(=O)[C@H](Cc2ccc(I)cc2)NC(=O)CNC(=O)[C@@H]1NC(=O)[C@@H](N)Cc1ccc(O)cc1`, the IC50 is 1600 nM on Mu-type opioid receptor [1], 640 nM against Mu-type opioid receptor [2], 1.2 nM in assay [3] and 0.3 nM in assay [5]. Moreover, the Selectivity in assay [4] turned out to be 2100; in assay [6] it was 1300.
With `CC1(C)SSC[C@@H](C(=O)N[C@@H](Cc2ccccc2)C(=O)O)NC(=O)[C@H](Cc2ccc(Cl)cc2)NC(=O)CNC(=O)[C@@H]1NC(=O)[C@@H](N)Cc1ccc(O)cc1`, the IC50 at Mu-type opioid receptor [1] is 83 nM; at Mu-type opioid receptor [2], 36 nM; in assay [3], 0.51 nM; in assay [5] it was 0.076 nM. The Selectivity amounted to 470 in assay [4] and 160 in assay [6].
Regarding `CC1(C)SSC[C@@H](C(=O)N[C@@H](Cc2ccccc2)C(=O)O)NC(=O)[C@H](Cc2ccc(F)cc2)NC(=O)CNC(=O)[C@@H]1NC(=O)[C@@H](N)Cc1ccc(O)cc1`, the half-inhibitory concentration (IC50) at Mu-type opioid receptor [1] worked out at 110 nM; against Mu-type opioid receptor [2], 32 nM; in assay [3], 0.71 nM; in assay [5] it was 0.028 nM. In addition, the Selectivity in assay [4] was 1100; in assay [6] it was 160.
`CC1(C)SSC[C@@H](C(=O)N[C@@H](Cc2ccccc2)C(=O)O)NC(=O)[C@H](Cc2ccc(Br)cc2)NC(=O)CNC(=O)[C@@H]1NC(=O)[C@@H](N)Cc1ccc(O)cc1`: the IC50 was found to be 530 nM on Mu-type opioid receptor [1], 120 nM at Mu-type opioid receptor [2], 1 nM in assay [3] and 0.028 nM in assay [5]. For the same compound, the Selectivity in assay [4] was 4300; in assay [6], 530.
As for `CC1(C)SSC[C@@H](C(=O)N[C@@H](Cc2ccccc2)C(=O)O)NC(=O)[C@H](Cc2ccccc2)NC(=O)CNC(=O)[C@@H]1NC(=O)[C@@H](N)Cc1ccc(O)cc1` (H-Y[dPen]GFCF-OH; disulfide 2-5), the IC50 was 280 nM on Mu-type opioid receptor [1], 82.7 nM on Mu-type opioid receptor [2], 1.4 nM in assay [3] and 0.016 nM in assay [5]. For the same compound, the Selectivity in assay [4] turned out to be 5100; in assay [6], 200.
In turn, `CC(C)[C@H](NC(=O)[C@H](CC(=O)O)NC(=O)[C@H](Cc1ccccc1)NC(=O)[C@@H](C)NC(=O)[C@@H](N)Cc1ccc(O)cc1)C(=O)N[C@H](C(=O)NCC(N)=O)C(C)C` [DELTORPHIN C] gave a half-maximal inhibitory concentration (IC50) against Mu-type opioid receptor [2] of more than 1500 nM.
